Screening results as filed in PubChem.
TAAR1 antag: human TAAR1 antagonism; 360,000 compounds, 1.5% hits; inhibition, % at 3 µM; CHO RD-HGA16 TAAR1, Fluo-8 calcium fluorescence, antagonist;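 active = inhibition above a per-plate cutoff, the mean inhibition of test compounds on that plate plus 3 SD, cut at about 49% in these data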;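 note: 0% = DMSO plus EC80 beta-PEA response and 100% = DMSO alone without agonist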
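Test system: hTAAR1-expressing CHO RD-HGA16 cells, Gα16-coupled; Probe or stimulus: EC80 β-phenethylamine stimulus; Compound dosing: single nominal final test compound concentration of 3 µM; Timing: 140 s kinetic read after compound, 140 s after agonist; Signal: Fluo-8 calcium-sensitive fluorescence; Measure: % inhibition of agonist calcium response; Controls: DMSO and EC80 PEA controls.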
CHO parental Ca: counter-screen: ATP calcium response change in parental CHO cells; 330,000 compounds, 0.63% hits; inhibition, % at 5.6 µM; parental CHO-K1, ATP-induced calcium, Fluo-8 fluorescence;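 active = inhibition above that plate's mean sample inhibition plus 3 SD, cut at about 26% in these data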;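 note: 0% = ATP-challenged DMSO wells and 100% = DMSO wells without ATP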
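Test system: parental CHO cells; detection: calcium-sensitive Fluo-8 fluorescence; evaluation: percent inhibition of calcium signal; also added: ATP as calcium-mobilizing challenge; repeats: one well per compound; control set: ATP-challenged DMSO wells low, unchallenged DMSO wells high; compound: single nominal dose of 5.6 µM per compound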
TAAR1 ag: agonists of human TAAR1; AID 624467; CHO RD-HGA16 TAAR1, Fluo-8 calcium fluorescence; vehicle wells 0%, saturating PEA agonist 100%; activation, % at 3 µM; Q96RJ0; 360,000 compounds, 0.99% hits;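 active = activation above the mean activation of all test compounds in the run plus 3 SD, cut at about 38% in these data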
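System: CHO-derived RD-HGA16 cells with stable Gα16 and human TAAR1. Times: 17-24 h plating, Fluo-8 75 min 37 °C, 30 min RT. Measured by: calcium-sensitive Fluo-8 signal, excitation 470-495, emission 515-575 nm. Read-out basis: % activation relative to PEA EC100 response. Control set: DMSO and PEA EC100. Repeats: no replicates (n 1).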
OX1R antag-1: human HCRTR1 antagonism; O43613; CHO/OX1R cells, Fluo-8 calcium fluorescence, orexin A; 330,000 compounds, 0.43% hits; inhibition, % at 5 µM;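 active = inhibition above its plate's threshold, mean inhibition of all tested compounds on the plate plus 3 SD, cut at about 37% in these data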;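 note: 0% = orexin A challenge wells and 100% = SB-334867-A antagonist wells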
Target sequence (O43613 whole entry, looked up): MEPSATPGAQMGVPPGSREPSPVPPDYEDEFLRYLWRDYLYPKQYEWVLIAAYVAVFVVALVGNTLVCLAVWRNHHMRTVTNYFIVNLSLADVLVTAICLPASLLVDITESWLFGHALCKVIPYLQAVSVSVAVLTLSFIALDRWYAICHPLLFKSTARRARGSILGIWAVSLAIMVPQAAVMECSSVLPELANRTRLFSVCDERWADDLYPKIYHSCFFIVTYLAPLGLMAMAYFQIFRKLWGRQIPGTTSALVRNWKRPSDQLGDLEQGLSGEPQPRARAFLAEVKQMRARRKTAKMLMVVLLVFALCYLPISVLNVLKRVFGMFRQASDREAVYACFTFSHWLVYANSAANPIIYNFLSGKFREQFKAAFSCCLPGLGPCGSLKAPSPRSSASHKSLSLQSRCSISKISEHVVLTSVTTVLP
OX1R antag-2: OX1R (human) antagonism | O43613 | OX1R-expressing cells, FRET antagonist read-out | inhibition, % at 6.6 µM | 330,000 compounds, 1.8% hits | AID 485270; in the data active = inhibition mostly above about 38%, no sharp cut-off; inactive = mostly below about 40%;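 note: 0% = agonist challenge alone and 100% = reference antagonist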
GPR7 antag: blocks human GPR7 receptor signaling; GPR7-expressing cells, fluorescence antagonist assay; inhibition, % at 4.4 µM; 290,000 compounds, 1.1% hits; in the data active = inhibition above about 16%, passing the limit was not always enough;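 note: cells stimulated with the agonist NPW; 0% = agonist with vehicle and 100% = vehicle without agonist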
* hit, by the source's call; x = not tested or not shown. An excerpt weighted towards active compounds, which were near 4.6% of everything screened.

SMILES | TAAR1 antag | CHO parental Ca | TAAR1 ag | OX1R antag-1 | OX1R antag-2 | GPR7 antag
CN(C)c1ccc(/C=C(\NC(=O)c2ccccc2)C(=O)NCCCn2ccnc2)cc1 | 19 | -5 | -1 | -1 | 40* | -11
O=C(CNC(=S)N(CCCN1CCOCC1)Cc1cccs1)NCCCN1CCOCC1 | -5 | -5 | -1 | -19 | 18 | -7
CN(C)CCCN(C(=O)c1ccc([N+](=O)[O-])s1)c1nc2cc3c(cc2s1)OCCO3 | -1 | -12 | 10 | -23 | 78* | 2
N#CC(C#N)=C1c2cc(S(=O)(=O)NCCO)ccc2-c2ccc(S(=O)(=O)NCCO)cc21 | -26 | 0 | 0 | -9 | 69* | -1
COc1cccc(/C=N/NC(=O)Cn2nc(C)c([N+](=O)[O-])c2C)c1O | -17 | -6 | 1 | -25 | 18 | 2
CC(CN1CCN(c2ccccc2)CC1)c1ccccc1 (centres undefined) | 1 | -10 | 19 | -20 | 10 | -5
C=CCC[C@@H](Cc1ccc(F)cc1)C(=O)OC[C@@H](NC(=O)[C@H](CC=C)CC(=O)N(CCO)Cc1ccccc1)c1ccccc1 | 61* | -2 | 4 | 49 | 34 | x
COc1cc(/C=N/NC(=O)c2nnn(-c3nonc3N)c2C(C)C)ccc1OCc1ccc(F)cc1 | 7 | 49* | 1 | 35 | 8 | 7
O=C(Nc1ccncc1)C1CC(=O)N(c2ccccc2)C1 (centres undefined) | 16 | x | 0 | x | x | x
COc1ccc(C(=O)NCCCN=C2NS(=O)(=O)c3ccccc32)cc1 | -9 | -13 | 1 | -22 | 2 | 0
CN(CC(=O)Nc1ccc(Cl)c(C(F)(F)F)c1)C(=O)c1cc(=O)[nH]c2ccccc12 | 1 | -6 | 9 | -11 | 41 | x
N#Cc1cccc(S(=O)(=O)Nc2c(NC3CCCCC3)c3ccccc3oc2=O)c1 | x | -24 | x | -15 | 21 | -3
COc1ccc(C(=O)Nc2ccc(C3CC3(Cl)Cl)cc2)cc1 (centres undefined) | -10 | 37* | 4 | 10 | 39 | -8
Cc1cc(NCc2ccccn2)nc2ccccc12 | -5 | -7 | 10 | -33 | 3 | 0
CC(C)(C)c1ccc(/C=C/C(=O)Nc2ccncc2)cc1 | 53* | 1 | 3 | 13 | 29 | 0
Cc1cc(NC(=O)CSc2nnc(-c3ccc([N+](=O)[O-])cc3)o2)no1 | -12 | 5 | 3 | -9 | 59* | -14
Cc1ccc(-n2nnnc2SCc2nnc(-c3ccccc3Br)o2)c(C)c1 | 17 | 25 | 4 | 63* | 44* | -8
c1ccc2c(c1)OCC(CNc1ncnc3sccc13)O2 (centres undefined) | 30 | 68* | 8 | 24 | 52 | 17
CCc1cc2c(COC(=O)CCNS(=O)(=O)c3cccc(C(F)(F)F)c3)cc(=O)oc2cc1O | 53* | -3 | 3 | 5 | 3 | x
COc1ccccc1-c1cc2nc(NCCc3ccc(S(N)(=O)=O)cc3)ccn2n1 | 56* | x | 4 | x | x | x
Cc1[nH]c2ccccc2c1C(=O)C(=O)N1CCN(c2cccc(Cl)c2)CC1 | -26 | -23 | 6 | -14 | 20 | 26
OCCCNc1cc(-c2ccnc(Nc3cccc(Cl)c3)n2)ccn1 | 80* | -24 | 17 | -11 | 29 | x
CN(C)C=NC(=O)c1ccc([N+](=O)[O-])c(CS(=O)(=O)c2ccc(Cl)cc2)c1 | -5 | -9 | 11 | -9 | 72* | -2
CC(=O)c1cc(N2CCOCC2)ccc1[N+](=O)[O-] | -6 | x | 0 | x | x | 6
COc1cc(OC)c(C(=O)O/N=C(\N)c2ccc(C)cc2)cc1OC | -4 | -15 | -2 | -23 | 36* | 11
SMILES | TAAR1 antag | CHO parental Ca | TAAR1 ag | OX1R antag-1 | OX1R antag-2 | GPR7 antag
Cc1ccc(NC(=O)c2cc3c(s2)CCCC3)cc1S(=O)(=O)Nc1ccccc1Cl | 24 | -1 | 1 | 6 | 70* | -11
C[C@@H]1NC(=O)[C@H](CCCN=C(N)N)NC(=O)c2cc([N+](=O)[O-])cc(I)c2OCC[C@@H](C(=O)NC(CC(=O)O)C(N)=O)NC1=O (some centres undefined) | x | 2 | x | -9 | 15 | -3
C[C@H](NC(=O)CCC1CCC(=O)N1)c1ccccc1 (some centres undefined) | -7 | -8 | 5 | -5 | 8 | x
O=c1[nH]c(/C=C\c2ccc(O)c(Cl)c2)nc(O)c1[N+](=O)[O-] | -19 | 7 | 4 | -10 | 51* | -6
CC(=O)Nc1c2c(nn1-c1ccc(C)cc1)CS(=O)(=O)C2 | 14 | -6 | 0 | -4 | 10 | -4
CN1CCN(C2Cc3ccccc3Sc3cc(C(F)(F)F)ccc32)CC1 (centres undefined) | 30 | 2 | 51* | -5 | 2 | x
CCOC(=O)c1c(C)[nH]c(C)c1C(=O)COC(=O)/C=C/c1cccc(Cl)c1 | 22 | -8 | -1 | -10 | 49 | -12
Cc1csc2c(N3CCN(C(=O)c4ccc(C(C)(C)C)cc4)CC3)ncnc12 | -19 | 37* | 0 | 27 | 18 | -7
CCc1ccc([C@@H]2CC=C(C(=O)O)[C@H](c3ccc(C(C)(C)C)cc3)N2S(=O)(=O)c2ccc(C)cc2)cc1 | 15 | 70* | 2 | 4 | -6 | x
Cc1n[nH]c(C)c1CCCCOc1ccccc1[N+](=O)[O-] | 4 | 48* | 0 | -11 | 59* | 8
O=C(/C=C/c1cccc(F)c1)OCC(=O)N1CCc2ccccc21 | 49* | -9 | 20 | 12 | 1 | x
Cc1ccc(-n2cc(CN3CCC(CO)(Cc4cccc(C(F)(F)F)c4)CC3)cn2)cc1 | 4 | 10 | 44* | -17 | 12 | 10
CC(C)n1c(=O)n(CC(=O)NCC2CCCO2)c(=O)c2c3c(sc21)COC(C)(C)C3 (centres undefined) | 11 | -4 | 0 | -20 | 20 | -4
O=C(O)c1ccc(Sc2nnc3ccccn23)c([N+](=O)[O-])c1 | 0 | -9 | 7 | -12 | 72* | -16
CN1CCN(C(=O)C[C@H]2CC[C@H]3[C@@H](COC[C@@H](O)CN3C(=O)C3CCCC3)O2)CC1 | -22 | x | 7 | x | x | x
CSc1ccccc1OCc1cc(C(=O)N2CCSCC2)no1 | -13 | -7 | 0 | 2 | 16 | -1
COCCn1c(SCC(=O)N2CCc3ccccc3C2)nc2ccccc2c1=O | 19 | -16 | 3 | -4 | 72* | 2
O=C1NC(Cc2ccc(O)cc2)c2nc3ccc(Cl)cc3c(=O)n2-c2cc3ccccc3cc21 (centres undefined) | 20 | x | 1 | x | x | x
